Four molecules from ChEMBL document CHEMBL1156310, “Stepwise synthesis of oligonucleotide-peptide conjugates containing guanidinium and lipophilic groups in their 3'-termini” (Bioorg Med Chem Lett, 2010) can be followed below.

The subject of data set [1] is SH-SY5Y. Description: Antisense activity in human SH-SY5Y cells assessed as inhibition of luciferase gene expression at 300 nM after 22 hrs by luminometry. The format is functional. Details: scale not given: the % may be the effect or the level left. The procedure, abridged: (§1)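 Dual-luciferase plasmids (Renilla target, firefly internal control) transfected into SH-SY5Y; after 3 h, medium replaced with fresh medium containing ASO-peptide conjugates (150, 200, 300 nM) without Lipofectamine 2000. Luciferase activities measured 22 h after transfection; knockdown expressed as inhibition of Renilla expression. Phosphorothioate ASO targets Renilla mRNA 21-38 site.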

Data set [2] concerns SH-SY5Y. Put plainly: Antisense activity in human SH-SY5Y cells assessed as inhibition of luciferase gene expression at 60 nM after 22 hrs by luminometry in the presence of lipofectamine 2000. The format is functional. The method, boiled down:
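SH-SY5Y cells cotransfected via Lipofectamine 2000 with Renilla (target) and firefly (internal control) luciferase plasmids plus phosphorothioate ASO derivatives at 60 nM, targeting Renilla mRNA site 21-38; scrambled sequences as controls. Read-out: Renilla luciferase inhibition normalized to firefly.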

In data set [3] the test system is SH-SY5Y. Put plainly: Cellular uptake in human SH-SY5Y cells at 300 nM after 22 hrs by dual leucifearse reporter assay. Format: ADME, cell-based. To be noted: 0.3 µM. The method, boiled down: as §1
On the technique in general: In a reporter assay the amount or activity of a reporter protein is the signal.

Each structure is given as a SMILES string.

For `Cc1cn([C@H]2C[C@H](OP(O)(=S)OC[C@H]3O[C@@H](n4cc(C)c(=O)[nH]c4=O)C[C@@H]3OP(O)(=S)OC[C@H]3O[C@@H](n4cnc5c(=O)[nH]c(N)nc54)[C@H](O)[C@@H]3OP(O)(=S)OC[C@H]3O[C@@H](n4cc(C)c(=O)[nH]c4=O)C[C@@H]3OP(O)(=S)OC[C@H]3O[C@@H](n4cc(C)c(=O)[nH]c4=O)C[C@@H]3OP(O)(=S)OC[C@H]3O[C@@H](n4cc(C)c(=O)[nH]c4=O)C[C@@H]3OP(O)(=S)OC[C@H]3O[C@@H](n4ccc(N)nc4=O)[C@H](O)[C@@H]3OP(O)(=S)OC[C@H]3O[C@@H](n4ccc(N)nc4=O)[C@H](O)[C@@H]3OP(O)(=S)OC[C@H]3O[C@@H](n4cc(C)c(=O)[nH]c4=O)C[C@@H]3OP(O)(=S)OC[C@H]3O[C@@H](n4cc(C)c(=O)[nH]c4=O)C[C@@H]3OP(O)(=S)OC[C@H]3O[C@@H](n4cc(C)c(=O)[nH]c4=O)C[C@@H]3OP(O)(=S)OC[C@H]3O[C@@H](n4cnc5c(=O)[nH]c(N)nc54)[C@H](O)[C@@H]3OP(O)(=S)OC[C@H]3O[C@@H](n4ccc(N)nc4=O)[C@H](O)[C@@H]3O)[C@@H](COP(O)(=S)O[C@H]3[C@@H](O)[C@H](n4ccc(N)nc4=O)O[C@@H]3COP(O)(=S)O[C@H]3C[C@H](n4cc(C)c(=O)[nH]c4=O)O[C@@H]3COP(O)(=S)O[C@H]3[C@@H](O)[C@H](n4cnc5c(=O)[nH]c(N)nc54)O[C@@H]3COP(O)(=S)O[C@H]3[C@@H](O)[C@H](n4cnc5c(=O)[nH]c(N)nc54)O[C@@H]3COP(O)(=S)O[C@H]3[C@@H](O)[C@H](n4cnc5c(N)ncnc54)O[C@@H]3COP(O)(=S)OCCCC(=O)N[C@H](CCCCNC(=N)N)C(=O)N[C@@H](CCCCNC(N)N)C(=O)N[C@H](CCCCNC(=N)N)C(=O)N[C@@H](CCCCNC(=N)N)C(=O)N[C@H](CCCCNC(=N)N)C(=O)N[C@@H](CCCCNC(=N)N)C(=O)N[C@H](CCCCNC(=N)N)C(=O)N[C@@H](CCCCNC(=N)N)C(=O)NCCCCCCO)O2)c(=O)[nH]c1=O` (some centres undefined), the Activity in the data set with SH-SY5Y [1] stood at 28%. In addition, the inhibition at 0.06 µM in the data set on SH-SY5Y [2] worked out at 66%. The Drug uptake in the data set on SH-SY5Y [3] is recorded as 28%.

As for `Cc1cn([C@H]2C[C@H](OP(O)(=S)OC[C@H]3O[C@@H](n4cc(C)c(=O)[nH]c4=O)C[C@@H]3OP(O)(=S)OC[C@H]3O[C@@H](n4cnc5c(=O)[nH]c(N)nc54)[C@H](O)[C@@H]3OP(O)(=S)OC[C@H]3O[C@@H](n4cc(C)c(=O)[nH]c4=O)C[C@@H]3OP(O)(=S)OC[C@H]3O[C@@H](n4cc(C)c(=O)[nH]c4=O)C[C@@H]3OP(O)(=S)OC[C@H]3O[C@@H](n4cc(C)c(=O)[nH]c4=O)C[C@@H]3OP(O)(=S)OC[C@H]3O[C@@H](n4ccc(N)nc4=O)[C@H](O)[C@@H]3OP(O)(=S)OC[C@H]3O[C@@H](n4ccc(N)nc4=O)[C@H](O)[C@@H]3OP(O)(=S)OC[C@H]3O[C@@H](n4cc(C)c(=O)[nH]c4=O)C[C@@H]3OP(O)(=S)OC[C@H]3O[C@@H](n4cc(C)c(=O)[nH]c4=O)C[C@@H]3OP(O)(=S)OC[C@H]3O[C@@H](n4cc(C)c(=O)[nH]c4=O)C[C@@H]3OP(O)(=S)OC[C@H]3O[C@@H](n4cnc5c(=O)[nH]c(N)nc54)[C@H](O)[C@@H]3OP(O)(=S)OC[C@H]3O[C@@H](n4ccc(N)nc4=O)[C@H](O)[C@@H]3O)[C@@H](COP(O)(=S)O[C@H]3[C@@H](O)[C@H](n4ccc(N)nc4=O)O[C@@H]3COP(O)(=S)O[C@H]3C[C@H](n4cc(C)c(=O)[nH]c4=O)O[C@@H]3COP(O)(=S)O[C@H]3[C@@H](O)[C@H](n4cnc5c(=O)[nH]c(N)nc54)O[C@@H]3COP(O)(=S)O[C@H]3[C@@H](O)[C@H](n4cnc5c(=O)[nH]c(N)nc54)O[C@@H]3COP(O)(=S)O[C@H]3[C@@H](O)[C@H](n4cnc5c(N)ncnc54)O[C@@H]3COP(O)(=S)OCCCC(=O)N[C@H](CCCCN)C(=O)N[C@@H](CCCCN)C(=O)NCCCCCCO)O2)c(=O)[nH]c1=O` (some centres undefined), the inhibition at 0.06 µM in the data set with SH-SY5Y [2] was 61%. In the data set with SH-SY5Y [3], this molecule returned a Drug uptake of 11%.

Consider `Cc1cn([C@H]2C[C@H](OP(O)(=S)OC[C@H]3O[C@@H](n4cc(C)c(=O)[nH]c4=O)C[C@@H]3OP(O)(=S)OC[C@H]3O[C@@H](n4cnc5c(=O)[nH]c(N)nc54)[C@H](O)[C@@H]3OP(O)(=S)OC[C@H]3O[C@@H](n4cc(C)c(=O)[nH]c4=O)C[C@@H]3OP(O)(=S)OC[C@H]3O[C@@H](n4cc(C)c(=O)[nH]c4=O)C[C@@H]3OP(O)(=S)OC[C@H]3O[C@@H](n4cc(C)c(=O)[nH]c4=O)C[C@@H]3OP(O)(=S)OC[C@H]3O[C@@H](n4ccc(N)nc4=O)[C@H](O)[C@@H]3OP(O)(=S)OC[C@H]3O[C@@H](n4ccc(N)nc4=O)[C@H](O)[C@@H]3OP(O)(=S)OC[C@H]3O[C@@H](n4cc(C)c(=O)[nH]c4=O)C[C@@H]3OP(O)(=S)OC[C@H]3O[C@@H](n4cc(C)c(=O)[nH]c4=O)C[C@@H]3OP(O)(=S)OC[C@H]3O[C@@H](n4cc(C)c(=O)[nH]c4=O)C[C@@H]3OP(O)(=S)OC[C@H]3O[C@@H](n4cnc5c(=O)[nH]c(N)nc54)[C@H](O)[C@@H]3OP(O)(=S)OC[C@H]3O[C@@H](n4ccc(N)nc4=O)[C@H](O)[C@@H]3O)[C@@H](COP(O)(=S)O[C@H]3[C@@H](O)[C@H](n4ccc(N)nc4=O)O[C@@H]3COP(O)(=S)O[C@H]3C[C@H](n4cc(C)c(=O)[nH]c4=O)O[C@@H]3COP(O)(=S)O[C@H]3[C@@H](O)[C@H](n4cnc5c(=O)[nH]c(N)nc54)O[C@@H]3COP(O)(=S)O[C@H]3[C@@H](O)[C@H](n4cnc5c(=O)[nH]c(N)nc54)O[C@@H]3COP(O)(=S)O[C@H]3[C@@H](O)[C@H](n4cnc5c(N)ncnc54)O[C@@H]3COP(O)(=S)OCCCC(=O)N[C@H](CCCCNC(=N)N)C(=O)N[C@@H](CCCCNC(=N)N)C(=O)N[C@H](CCCCNC(=N)N)C(=O)N[C@@H](CCCCNC(=N)N)C(=O)NCCCCCCO)O2)c(=O)[nH]c1=O` (some centres undefined), for which the inhibition at 0.06 µM in the data set with SH-SY5Y [2] turned out to be 57%. This molecule also gave a Drug uptake with SH-SY5Y [3] of 21%.

Turning to `Cc1cn([C@H]2C[C@H](OP(O)(=S)OC[C@H]3O[C@@H](n4cc(C)c(=O)[nH]c4=O)C[C@@H]3OP(O)(=S)OC[C@H]3O[C@@H](n4cnc5c(=O)[nH]c(N)nc54)[C@H](O)[C@@H]3OP(O)(=S)OC[C@H]3O[C@@H](n4cc(C)c(=O)[nH]c4=O)C[C@@H]3OP(O)(=S)OC[C@H]3O[C@@H](n4cc(C)c(=O)[nH]c4=O)C[C@@H]3OP(O)(=S)OC[C@H]3O[C@@H](n4cc(C)c(=O)[nH]c4=O)C[C@@H]3OP(O)(=S)OC[C@H]3O[C@@H](n4ccc(N)nc4=O)[C@H](O)[C@@H]3OP(O)(=S)OC[C@H]3O[C@@H](n4ccc(N)nc4=O)[C@H](O)[C@@H]3OP(O)(=S)OC[C@H]3O[C@@H](n4cc(C)c(=O)[nH]c4=O)C[C@@H]3OP(O)(=S)OC[C@H]3O[C@@H](n4cc(C)c(=O)[nH]c4=O)C[C@@H]3OP(O)(=S)OC[C@H]3O[C@@H](n4cc(C)c(=O)[nH]c4=O)C[C@@H]3OP(O)(=S)OC[C@H]3O[C@@H](n4cnc5c(=O)[nH]c(N)nc54)[C@H](O)[C@@H]3OP(O)(=S)OC[C@H]3O[C@@H](n4ccc(N)nc4=O)[C@H](O)[C@@H]3O)[C@@H](COP(O)(=S)O[C@H]3[C@@H](O)[C@H](n4ccc(N)nc4=O)O[C@@H]3COP(O)(=S)O[C@H]3C[C@H](n4cc(C)c(=O)[nH]c4=O)O[C@@H]3COP(O)(=S)O[C@H]3[C@@H](O)[C@H](n4cnc5c(=O)[nH]c(N)nc54)O[C@@H]3COP(O)(=S)O[C@H]3[C@@H](O)[C@H](n4cnc5c(=O)[nH]c(N)nc54)O[C@@H]3COP(O)(=S)O[C@H]3[C@@H](O)[C@H](n4cnc5c(N)ncnc54)O[C@@H]3COP(O)(=S)OCCCC(=O)N[C@H](CCCCN)C(=O)N[C@@H](CCCCN)C(=O)N[C@H](CCCCN)C(=O)N[C@@H](CCCCN)C(=O)N[C@H](CCCCN)C(=O)N[C@@H](CCCCN)C(=O)N[C@H](CCCCN)C(=O)N[C@@H](CCCCN)C(=O)NCCCCCCO)O2)c(=O)[nH]c1=O` (some centres undefined), in the data set on SH-SY5Y [2], the inhibition at 0.06 µM was 65%. Also, the Drug uptake in the data set with SH-SY5Y [3] came to 11%.

A word on the inhibition: it is the share of the control response that was lost under treatment.
